Measured values taken from ChEMBL document CHEMBL2434844, “Synthesis, antimicrobial, antioxidant activities of novel 6-aryl-5-cyano thiouracil derivatives” (Eur J Med Chem, 2013).
Converted amounts (≈) assume the structure as drawn. The source made the active and inactive calls. No cut-off for these calls is given here.

Experiments:
Assay type in all cases: functional
[1] = tested on: Radical scavenging activity; experiment: Antioxidant activity assessed as DPPH free radical scavenging activity after 20 mins by UV-visible spectrophotometric analysis
Summary of the method: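 Kept in the dark at room temperature for 20 min, then absorbance read at 517 nm against DPPH blank, DMSO baseline. % scavenging = [(Ac−At)/Ac]×100; IC50 (µg/mL) from concentration plot; mean ± SEM, n=3, 8 replica each.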

[2] = tested on: Aspergillus flavus; experiment: Antifungal activity against Aspergillus flavus ATCC 11495 after 24 hrs by microdilution technique
[3] = tested on: Aspergillus flavus; experiment: Antifungal activity against Aspergillus flavus ATCC 11495 at 10 mg/disc after 48 hrs by disc-diffusion method
Summary of the method: (§1)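 Disc diffusion per Bauer method under NCCLS conditions on nutrient agar/Mueller-Hinton agar. Compound dissolved in sterile DMSO at 10 mg/mL, filtered 0.2 µm, stored frozen at -15 °C; 10 mg/disc in DMSO applied. DMSO control. Inhibition zone diameter measured in mm after 48 h incubation at 28 °C.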

[4] = tested on: Candida albicans; experiment: Antifungal activity against Candida albicans ATCC 26555 after 24 hrs by microdilution technique
Summary of the method: (§2)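 MIC by agar microdilution on Mueller-Hinton agar per NCCLS 1997. Bacteria subcultured overnight at 37 °C on MHA, Candida on SDA at 35 °C for 24-48 h, each passaged at least twice. Incubated 37 °C in humid chamber, read after 24 h.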

[5] = tested on: Candida albicans; experiment: Antifungal activity against Candida albicans ATCC 26555 at 10 mg/disc after 48 hrs by disc-diffusion method; summary of the method: as §1
[6] = tested on: Escherichia coli; experiment: Antibacterial activity against Escherichia coli ATCC 11775 after 24 hrs by microdilution technique; summary of the method: as §2
[7] = tested on: Escherichia coli; experiment: Antibacterial activity against Escherichia coli ATCC 11775 at 10 mg/disc after 48 hrs by disc-diffusion method; summary of the method: as §1
[8] = tested on: Bacillus cereus; experiment: Antibacterial activity against Bacillus cereus ATCC 14579 after 24 hrs by microdilution technique; summary of the method: as §2
[9] = tested on: Bacillus cereus; experiment: Antibacterial activity against Bacillus cereus ATCC 14579 at 10 mg/disc after 48 hrs by disc-diffusion method; summary of the method: as §1
[10] = tested on: Staphylococcus aureus; experiment: Antibacterial activity against Staphylococcus aureus ATCC 12600 after 24 hrs by microdilution technique; summary of the method: as §2
[11] = tested on: Staphylococcus aureus; experiment: Antibacterial activity against Staphylococcus aureus ATCC 12600 at 10 mg/disc after 48 hrs by disc-diffusion method; summary of the method: as §1
[12] = tested on: Aspergillus flavus; experiment: Antifungal activity against Aspergillus flavus ATCC 11495 at 50 ug/ml after 48 hrs by disc-diffusion method; details: ATCC 11495, 48 h, read-out: DIZ
Summary of the method: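 Disc diffusion per Bauer et al., following NCCLS conditions, on nutrient agar or Mueller-Hinton agar. Compounds were dissolved in sterile DMSO at 10 mg/mL stock, filtered at 0.2 µm and stored frozen at -15 °C. Test discs carried 10 mg/disc in DMSO, and fluconazole reference was 50 µg/mL. After 48 h incubation at 28 °C, inhibition zone diameter was read in mm.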

[13] = tested on: Candida albicans; experiment: Antifungal activity against Candida albicans ATCC 26555 at 50 ug/ml after 48 hrs by disc-diffusion method; details: ATCC 26555, 48 h, read-out: DIZ
[14] = tested on: Escherichia coli; experiment: Antibacterial activity against Escherichia coli ATCC 11775 at 10 mg/ml after 48 hrs by disc-diffusion method; details: DSM 30083 = JCM 1649, 48 h, read-out: DIZ
Summary of the method: (§3)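 Disc-diffusion reference: penicillin at 10 mg/mL on nutrient agar/Mueller-Hinton agar per Bauer method; inhibition zone diameter (mm) read after 48 h at 28 °C.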

[15] = tested on: Bacillus cereus; experiment: Antibacterial activity against Bacillus cereus ATCC 14579 at 10 mg/ml after 48 hrs by disc-diffusion method; details: ATCC 14579, 48 h, read-out: DIZ; summary of the method: as §3
[16] = tested on: Staphylococcus aureus; experiment: Antibacterial activity against Staphylococcus aureus ATCC 12600 at 10 mg/ml after 48 hrs by disc-diffusion method; details: ATCC 12600, 48 h, read-out: DIZ; summary of the method: as §3

SMILES | Activity [1] | IC50 [1] [µg/mL] | MIC [2] | diameter of the inhibition zone (DIZ) [3] | MIC [4] | diameter of the inhibition zone (DIZ) [5] | MIC ([6]; DSM 30083 = JCM 1649) | diameter of the inhibition zone (DIZ) ([7]; DSM 30083 = JCM 1649) | MIC [8] | diameter of the inhibition zone (DIZ) [9] | MIC ([10]; ATCC 12600, 24 h) [µg/mL] | diameter of the inhibition zone (DIZ) [11] | MIC ([2]; ATCC 11495, 24 h) [µg/mL] | MIC ([4]; ATCC 26555, 24 h) [µg/mL] | MIC ([8]; ATCC 14579, 24 h) [µg/mL] | MIC ([6]; DSM 30083 = JCM 1649, 24 h) [µg/mL] | diameter of the inhibition zone (DIZ) [7] [mm] | also measured
COc1cc(-c2[nH]c(=S)n3c(=O)[nH]nc3c2C#N)cc(OC)c1OC | Dose-dependent effect | 9.34 (≈ 26 µM) | inactive | inactive | inactive | inactive | inactive | inactive | inactive | inactive | 64 (≈ 178 µM) | 10 mm |  |  |  |  |  | 
O=C1O[C@H]([C@@H](O)CO)C(O)=C1O [ASCORBIC ACID] | Dose-dependent effect | 10 (≈ 56.8 µM) |  |  |  |  |  |  |  |  |  |  |  |  |  |  |  | 
N#Cc1c(-c2ccc(F)cc2)[nH]c(=S)n2c(=O)c(=O)[nH]nc12 | Dose-dependent effect | 14.72 (≈ 46.7 µM) |  | 18 mm | inactive | inactive | inactive | inactive | inactive | inactive | 32 (≈ 101 µM) | 14 mm | 16 (≈ 50.7 µM) |  |  |  |  | 
Cc1nnc2c(C#N)c(-c3ccc(F)cc3)[nH]c(=S)n12 | Dose-dependent effect | 72.03 (≈ 252 µM) | inactive | inactive | inactive | inactive | inactive | inactive | inactive | inactive |  | inactive |  |  |  |  |  | MIC [10]: inactive
OC(Cn1cncn1)(Cn1cncn1)c1ccc(F)cc1F [FLUCONAZOLE] |  |  |  |  |  |  |  |  |  |  |  |  | 16 (≈ 52.2 µM) | 16 (≈ 52.2 µM) |  |  |  | zone of inhibition at 50 µg/mL [12]: 21 mm; zone of inhibition at 50 µg/mL [13]: 20 mm
COc1cc(-c2[nH]c(=S)n3c(C)nnc3c2C#N)cc(OC)c1OC | Dose-dependent effect | 31.15 (≈ 87.2 µM) | inactive | inactive | inactive | inactive | inactive | inactive | inactive | inactive |  | inactive |  |  |  |  |  | MIC [10]: inactive
CC1(C)S[C@@H]2[C@H](NC(=O)Cc3ccccc3)C(=O)N2[C@H]1C(=O)O [PENICILLIN G] |  |  |  |  |  |  |  |  |  |  | 16 (≈ 47.8 µM) |  |  |  | 32 (≈ 95.7 µM) |  |  | zone of inhibition at 10000 µg/mL [14]: 12 mm; zone of inhibition at 10000 µg/mL [15]: 13 mm; zone of inhibition at 10000 µg/mL [16]: 16 mm
N#Cc1c(-c2ccc(F)cc2)[nH]c(=S)n2c(=O)[nH]nc12 | Dose-dependent effect | 19.62 (≈ 68.3 µM) | inactive | inactive | inactive | inactive | inactive | inactive | inactive | inactive | 32 (≈ 111 µM) | 12 mm |  |  |  |  |  | 
COc1cc(-c2[nH]c(=S)nc(NN)c2C#N)cc(OC)c1OC | Dose-dependent effect | 6.21 (≈ 18.6 µM) | inactive | inactive | inactive | inactive |  |  |  | 10 mm | 64 (≈ 192 µM) | 11 mm |  |  | 64 (≈ 192 µM) | 32 (≈ 96 µM) | 12 | 
N#Cc1c(NN)nc(=S)[nH]c1-c1ccc(F)cc1 | Dose-dependent effect | 15.24 (≈ 58.3 µM) |  | 13 mm | inactive | inactive |  |  |  | 12 mm | 16 (≈ 61.2 µM) | 15 mm | 32 (≈ 122 µM) |  | 64 (≈ 245 µM) | 32 (≈ 122 µM) | 14 | 
N#Cc1c(N/N=C/c2ccccc2)nc(=S)[nH]c1-c1ccc(F)cc1 | Dose-dependent effect | 13.8 (≈ 39.5 µM) |  | 19 mm |  | 19 mm |  |  |  | 22 mm | 16 (≈ 45.8 µM) | 24 mm | 16 (≈ 45.8 µM) | 16 (≈ 45.8 µM) | 16 (≈ 45.8 µM) | 16 (≈ 45.8 µM) | 19 | 
COc1cc(-c2[nH]c(=S)n3c(=O)c(=O)[nH]nc3c2C#N)cc(OC)c1OC | Dose-dependent effect | 8.55 (≈ 22.1 µM) |  | 17 mm | inactive | inactive | inactive | inactive | inactive | inactive | 32 (≈ 82.6 µM) | 14 mm | 16 (≈ 41.3 µM) |  |  |  |  | 
Cc1nc2c(C#N)c(-c3ccc(Br)cc3)[nH]c(=S)n2n1 |  |  |  | 7 mm |  | 8 mm |  |  |  | 6 mm | 128 (≈ 370 µM) | 7 mm | 256 (≈ 739 µM) | 128 (≈ 370 µM) | 128 (≈ 370 µM) | 128 (≈ 370 µM) | 6 | 
COc1ccc(/C=N/Nc2nc(=S)[nH]c(-c3ccc(F)cc3)c2C#N)cc1 | Dose-dependent effect | 12.68 (≈ 33.4 µM) |  | 18 mm |  | 18 mm |  |  |  | 21 mm | 16 (≈ 42.2 µM) | 23 mm | 16 (≈ 42.2 µM) | 16 (≈ 42.2 µM) | 16 (≈ 42.2 µM) | 16 (≈ 42.2 µM) | 19 | 
Cc1cc(C)n(-c2nc(=S)[nH]c(-c3ccc(F)cc3)c2C#N)n1 |  |  | inactive | inactive | inactive | inactive |  |  |  | 12 mm | 32 (≈ 98.3 µM) | 13 mm |  |  | 32 (≈ 98.3 µM) | 32 (≈ 98.3 µM) | 11 | 
N#Cc1c(-c2ccc(F)cc2)[nH]c(=S)n2c(=S)[nH]nc12 |  |  | inactive | inactive |  | 12 mm |  |  |  | 11 mm |  | inactive |  | 32 (≈ 105 µM) | 64 (≈ 211 µM) | 64 (≈ 211 µM) | 11 | MIC [10]: inactive
N#Cc1c(-c2ccc(Br)cc2)[nH]c(=S)n2cnnc12 |  |  |  | 17 mm |  | 16 mm |  |  |  | 17 mm | 16 (≈ 48.2 µM) | 21 mm | 16 (≈ 48.2 µM) | 16 (≈ 48.2 µM) | 16 (≈ 48.2 µM) | 16 (≈ 48.2 µM) | 12 | 
